Assay results as given in ChEMBL document CHEMBL6134795, “Mannich reaction mediated derivatization of chromones and their biological evaluations as putative multipotent ligands for the treatment of Alzheimer's disease” (RSC Med Chem, 2024).
The source made the active and inactive calls. The calls are words filed in the database; no cut-off is given here.

How the values were obtained:
SH-SY5Y [1] = experiment: Cytotoxicity against human SH-SY5Y cells assessed as cell viability at 5 uM by MTT assay relative to control; assay type: functional; conditions: read-out: Activity
Procedure, shortened: (§1)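 SH-SY5Y cells (DMEM/F-12 with 10% FBS, 1% horse serum, 1% penicillin) preincubated 24 h with compound at 1, 5 or 25 μM; MTT converted to formazan, solubilised in DMSO, absorbance read at 595 nm; viability expressed as percentage of untreated control.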

[2] = biological target: Amyloid-beta precursor protein (Homo sapiens) (UniProt P05067); experiment: Inhibition of self-induced amyloid beta (1 to 42 residues) (unknown origin) aggregation at 20 uM incubated at 48 hrs by fluorimetry-based thioflavin T assay
Procedure, shortened: (§2)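 Aβ1-42 pretreated with HFIP (1 mg mL−1) and dried, then incubated with compound (20 μM) at 37 °C for 24 h; an aliquot transferred and incubated further to 48 h. Glycine–NaOH buffer pH 8.0 with 5 μM ThT added; fluorescence read at 440–485 nm. % inhibition calculated against the Aβ-only control taken as 0%.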

[3] = biological target: Amyloid-beta precursor protein (Homo sapiens) (UniProt P05067); experiment: Inhibition of self-induced amyloid beta (1 to 42 residues) (unknown origin) aggregation at 20 uM incubated at 24 hrs by fluorimetry-based thioflavin T assay; procedure, shortened: as §2
Cholinesterase = Cholinesterase (Homo sapiens, UniProt P06276); experiment: Inhibition of recombinant BuChE (unknown origin) using BTCI as substrate preincubated for 30 mins followed by substrate addition by TECAN multiplate reader analysis
Procedure, shortened: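 Ellman method as for AChE, using butyrylcholinesterase with BTCI as substrate. Enzyme and compound preincubated 30 min at 37 °C in a CO2 incubator, then DTNB and BTCI added; absorbance read at 417 nm. Screening at 20 μM as % inhibition; IC50 for compounds exceeding 50% inhibition at 20 μM. Triplicate.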

[4] = biological target: T1, Amine oxidase [flavin-containing] B (Homo sapiens, UniProt P27338); experiment: Reversible inhibition of MAO-B (unknown origin) assessed as residual activity at 1 times IC50 incubated for 30 mins by dilution method relative to control; conditions: 0.5 h
T1 sequence (P27338 whole entry): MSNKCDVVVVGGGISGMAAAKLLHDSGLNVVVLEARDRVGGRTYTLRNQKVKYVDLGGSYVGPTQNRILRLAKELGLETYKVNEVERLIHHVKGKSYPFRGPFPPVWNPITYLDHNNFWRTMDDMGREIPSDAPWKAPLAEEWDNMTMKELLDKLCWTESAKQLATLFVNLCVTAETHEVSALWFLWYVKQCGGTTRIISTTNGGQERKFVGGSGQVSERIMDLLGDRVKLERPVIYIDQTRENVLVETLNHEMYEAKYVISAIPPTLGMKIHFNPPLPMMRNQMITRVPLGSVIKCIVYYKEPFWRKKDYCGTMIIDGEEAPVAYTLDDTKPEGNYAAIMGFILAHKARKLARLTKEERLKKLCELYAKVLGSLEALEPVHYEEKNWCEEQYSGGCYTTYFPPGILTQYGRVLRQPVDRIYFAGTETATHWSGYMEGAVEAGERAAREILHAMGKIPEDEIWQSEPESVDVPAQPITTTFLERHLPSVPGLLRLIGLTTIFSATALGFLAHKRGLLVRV

SH-SY5Y [5] = experiment: Inhibition of ROS production in human SH-SY5Y cells assessed as intracellular ROS level at 1 uM incubated for 24 hrs by DCF-DA staining based fluorescence analysis relative to control; assay type: functional
Procedure, shortened: (§3)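 Cultured SH-SY5Y cells exposed to compound (1, 5, 25 μM) for 24 h; intracellular ROS detected with DCF-DA, which is converted to fluorescent 2,7-DCF, read at ex 478/em 518 nm. Inhibition is expressed relative to control. Mean ± SD of triplicate or more independent experiments.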

[6] = biological target: T1, Amine oxidase [flavin-containing] B; experiment: Inhibition of recombinant MAO-B (unknown origin) at 20 uM preincubated for 30 mins followed substrate addition by Amplex Red reagent based fluorescence analysis relative to control
Procedure, shortened: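 Recombinant MAO enzyme preincubated with compound 30 min at 37 °C; substrate, HRP and Amplex Red working solution then added; H2O2 formation read at 37 °C by fluorescence, ex 545/em 590 nm. Screening at 20 μM as % inhibition versus control; IC50 only for compounds above 50% inhibition at 20 μM; triplicate (n = 3).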

Acetylcholinesterase [7] = biological target: T2, Acetylcholinesterase (Homo sapiens, UniProt P22303); experiment: Reversible inhibition of AChE (unknown origin) assessed as residual activity at 10 times IC50 incubated for 30 mins by dilution method relative to control
Procedure, shortened: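 Samples then diluted 100-fold with substrate, giving final inhibitor levels of 0.1× and 1× IC50. Recovered activity measured relative to control; triplicate.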

[8] = biological target: T1, Amine oxidase [flavin-containing] B; experiment: Reversible inhibition of MAO-B (unknown origin) assessed as residual activity at 10 times IC50 incubated for 30 mins by dilution method relative to control; conditions: 0.5 h
Acetylcholinesterase [9] = biological target: T2, Acetylcholinesterase; experiment: Mixed type inhibition of AChE (unknown origin) by Lineweaver-Burk plot analysis
Procedure, shortened: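 Ellman-based AChE kinetics run at several substrate concentrations and several final inhibitor concentrations. Mode of inhibition assigned from double-reciprocal Lineweaver–Burk plots.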

SH-SY5Y [10] = experiment: Cytotoxicity against human SH-SY5Y cells assessed as cell viability at 25 uM by MTT assay relative to control; assay type: functional; conditions: read-out: Activity; procedure, shortened: as §1
SH-SY5Y [11] = experiment: Cytotoxicity against human SH-SY5Y cells assessed as cell viability at 1 uM by MTT assay relative to control; assay type: functional; conditions: read-out: Activity; procedure, shortened: as §1
SH-SY5Y [12] = experiment: Inhibition of ROS production in human SH-SY5Y cells assessed as intracellular ROS level at 25 uM incubated for 24 hrs by DCF-DA staining based fluorescence analysis relative to control; assay type: functional; procedure, shortened: as §3
SH-SY5Y [13] = experiment: Neuroprotective activity against 6-OHDA-induced cytotoxicity in human SH-SY5Y cells assessed as cell viability at 1 uM incubated for 24 hrs followed by exposure to 6-OHDA by MTT assay relative to control; assay type: functional; conditions: read-out: Activity
Procedure, shortened: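 SH-SY5Y cells treated with compound (1, 5, 25 μM) and challenged with 6-OHDA; cultured 24 h at 37 °C under humidified 5% CO2. Viability measured by MTT as formazan absorbance at 594 nm and expressed relative to control.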

T2 sequence (P22303 whole entry): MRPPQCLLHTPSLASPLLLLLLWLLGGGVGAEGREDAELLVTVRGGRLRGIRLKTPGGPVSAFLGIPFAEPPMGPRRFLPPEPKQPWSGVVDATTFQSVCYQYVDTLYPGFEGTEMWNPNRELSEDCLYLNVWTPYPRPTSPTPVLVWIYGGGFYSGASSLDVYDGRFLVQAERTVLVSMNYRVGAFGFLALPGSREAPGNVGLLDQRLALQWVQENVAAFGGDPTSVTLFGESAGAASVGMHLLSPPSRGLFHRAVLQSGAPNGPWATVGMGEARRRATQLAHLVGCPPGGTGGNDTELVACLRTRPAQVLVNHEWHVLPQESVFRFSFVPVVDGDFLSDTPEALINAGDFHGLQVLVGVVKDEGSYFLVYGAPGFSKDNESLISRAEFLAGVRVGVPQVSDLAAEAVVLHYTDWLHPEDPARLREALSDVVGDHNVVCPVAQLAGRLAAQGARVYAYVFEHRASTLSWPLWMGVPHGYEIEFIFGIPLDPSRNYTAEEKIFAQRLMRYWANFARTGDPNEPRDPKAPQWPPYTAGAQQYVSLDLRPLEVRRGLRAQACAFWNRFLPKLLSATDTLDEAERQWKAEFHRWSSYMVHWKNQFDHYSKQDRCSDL
Amyloid-beta precursor protein (Homo sapiens), sequence (P05067 whole entry, the tested form may be a part): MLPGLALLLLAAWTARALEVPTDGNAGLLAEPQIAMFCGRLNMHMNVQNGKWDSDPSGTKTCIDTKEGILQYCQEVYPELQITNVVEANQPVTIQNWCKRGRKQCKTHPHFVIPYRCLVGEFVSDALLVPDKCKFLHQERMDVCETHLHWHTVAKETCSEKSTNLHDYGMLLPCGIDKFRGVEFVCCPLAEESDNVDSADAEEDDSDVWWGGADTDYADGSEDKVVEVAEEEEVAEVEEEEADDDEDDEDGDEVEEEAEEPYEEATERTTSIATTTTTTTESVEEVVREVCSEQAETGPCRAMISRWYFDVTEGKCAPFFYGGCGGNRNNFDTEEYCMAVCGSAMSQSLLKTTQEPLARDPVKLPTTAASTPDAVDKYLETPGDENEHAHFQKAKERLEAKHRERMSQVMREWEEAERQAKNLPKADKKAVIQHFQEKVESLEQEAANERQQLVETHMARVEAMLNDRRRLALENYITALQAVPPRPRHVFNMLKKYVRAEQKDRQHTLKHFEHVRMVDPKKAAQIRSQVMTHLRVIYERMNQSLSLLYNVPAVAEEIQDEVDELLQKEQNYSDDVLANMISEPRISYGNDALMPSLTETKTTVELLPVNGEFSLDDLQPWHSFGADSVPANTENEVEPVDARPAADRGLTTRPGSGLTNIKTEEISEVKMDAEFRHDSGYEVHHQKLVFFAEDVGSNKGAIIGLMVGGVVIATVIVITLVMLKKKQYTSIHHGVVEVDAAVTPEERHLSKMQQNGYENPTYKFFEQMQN
Cholinesterase, sequence (P06276 whole entry): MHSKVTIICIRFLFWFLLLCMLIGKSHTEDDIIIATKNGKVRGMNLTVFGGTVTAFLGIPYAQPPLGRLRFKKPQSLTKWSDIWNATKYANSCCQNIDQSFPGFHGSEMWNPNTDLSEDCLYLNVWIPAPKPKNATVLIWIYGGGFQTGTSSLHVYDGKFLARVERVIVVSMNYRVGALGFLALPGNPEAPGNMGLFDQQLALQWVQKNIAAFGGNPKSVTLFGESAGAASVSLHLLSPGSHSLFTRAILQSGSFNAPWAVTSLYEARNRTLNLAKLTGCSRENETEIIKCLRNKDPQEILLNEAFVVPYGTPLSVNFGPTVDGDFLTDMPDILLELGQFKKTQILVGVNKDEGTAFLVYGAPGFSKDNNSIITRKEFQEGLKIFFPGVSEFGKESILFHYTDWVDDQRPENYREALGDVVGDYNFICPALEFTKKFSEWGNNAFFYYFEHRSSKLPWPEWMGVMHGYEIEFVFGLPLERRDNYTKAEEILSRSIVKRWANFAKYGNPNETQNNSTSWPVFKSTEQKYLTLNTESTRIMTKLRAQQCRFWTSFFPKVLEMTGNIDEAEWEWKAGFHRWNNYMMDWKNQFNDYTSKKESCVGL

## C#CCCCOc1ccc(-c2cc(=O)c3ccccc3o2)cc1CN1CCCCC1
SH-SY5Y [1]
  viability at 5 µM: 97.4%
[2]
  inhibition: 32.2%
[3]
  inhibition: 22.1%
Cholinesterase
  IC50: 11 µM
[4]
  Activity: 50.3%
SH-SY5Y [5]
  inhibition at 1 µM: 65.7%
[6]
  inhibition at 20 µM: 61.2%
Acetylcholinesterase [7]
  Activity: 28.9%
[8]
  Activity: 27.8%
Acetylcholinesterase [9]
  inhibition: Active
SH-SY5Y [10]
  viability at 25 µM: 88.3%
SH-SY5Y [11]
  viability at 1 µM: 99.6%
SH-SY5Y [12]
  inhibition at 25 µM: 34.8%
SH-SY5Y [13]
  viability at 1 µM: 55.1%
